Rows were chosen to be rich in hits. Some 1.4% of all compounds tested hit in one or more screens of this group.
HCV NS3 hel inh = HCV NS3 helicase inhibition. NS3 helicase DNA unwinding, Cy5 molecular beacon fluorescence. inhibition, % at 10.9 µM. 290,000 compounds, 0.56% hits;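 active = inhibition above the mean of all tested compounds plus 3 SD, set per campaign, cut at about 35% in these data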;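 also: 0% = DMSO wells and 100% = thioflavine S control wells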
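Material: hepatitis C virus NS3 helicase domain fragment enzyme; measured by: Cy5 fluorescence, 0 and 60 min reads; control set: DMSO and thioflavine S; incubation: 60 min unwinding reaction at 25 °C after ATP addition; read-out basis: % inhibition from 60/0 min fluorescence ratio, DMSO 0%, thioflavine S 100%; repeats: singlicate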
Fh CTSL1 inh = cathepsin L1 inhibition, PFM18AAP counter-screen; recombinant F. hepatica cathepsin L1, Z-Leu-Arg-MCA fluorescence; 300,000 compounds, 0.49% hits; inhibition, % at 5.96 µM;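 active = inhibition above the mean of all tested compounds plus 3 SD, set per screening campaign, cut at about 17% in these data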;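 also: 0% = plate median of test compound wells and 100% = 1 µM Z-Phe-Ala-diazomethylketone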
EBNA-1 inh = blocks EBNA-1 binding to DNA | EBNA-1 DNA binding, fluorescence polarization | 300,000 compounds, 0.34% hits | inhibition, % at 14.8 µM; in the data active = inhibition above about 28%
ZTA DNA inh = counter-screen for EBNA-1 inhibitors: inhibitors of Epstein-Barr virus ZTA. 320,000 compounds, 0.15% hits. AID 2234. P03206. inhibition, % at 11 µM. ZTA-DNA binding, fluorescence polarization; in the data active = inhibition above about 33%
Target sequence (P03206 whole entry, looked up): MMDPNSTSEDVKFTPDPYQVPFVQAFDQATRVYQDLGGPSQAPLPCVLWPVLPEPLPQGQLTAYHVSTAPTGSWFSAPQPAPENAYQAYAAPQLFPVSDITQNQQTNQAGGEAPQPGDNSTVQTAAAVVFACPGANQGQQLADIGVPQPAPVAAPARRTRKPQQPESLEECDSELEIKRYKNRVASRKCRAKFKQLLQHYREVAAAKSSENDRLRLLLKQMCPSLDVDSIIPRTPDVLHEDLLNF
An asterisk follows results filed as active; / = no result given.

SMILES | HCV NS3 hel inh | Fh CTSL1 inh | EBNA-1 inh | ZTA DNA inh
COc1ccc(CN2CC(C(=O)NCCc3ccccc3)CC2=O)cc1 (centres undefined) | -2 | 17* | -1 | -6
Cc1ccc(CN2CCN(Cc3ccc(C)s3)CC2CCO)cc1 (centres undefined) | 6 | -4 | -8 | -12
CC1=CC(=O)c2c(O)ccc(O)c2C1=O | 26 | 18* | 42* | 36*
N#Cc1nc(COc2ccc(Cl)cc2)oc1N1CCCCCC1 | 4 | 60* | -3 | 19
O=C(NCC(c1ccco1)N1CCCC1)c1ccccc1Sc1ccc(C(F)(F)F)cc1[N+](=O)[O-] (centres undefined) | / | 20* | -6 | 9
CCn1c(C)c(C(=O)c2ccccc2)c(C#N)c1C(=O)O | 0 | 18* | -6 | -11
CC(C)CC(NC(=O)C1CCC(C)CC1)C(=O)NCCN1CCOCC1 (centres undefined) | 0 | 60* | -1 | 0
NC(=O)NC(=O)CSc1nc(-c2ccccc2)c(-c2ccccc2)n1CC1CCCO1 (centres undefined) | 7 | 20* | 1 | 1
N#CC(C#N)=NNc1ccc([N+](=O)[O-])cc1 | -7 | 24* | -6 | -10
CCOC(=O)c1ccc(NS(=O)(=O)c2ccc3oc(=O)[nH]c3c2)cc1 | 11 | 3 | 6 | 17
CCCOP(=O)(OCCC)c1nc(-c2ccccc2)oc1NCc1ccccc1 | 4 | 2 | -8 | -7
COc1ccc(Cl)cc1N1C(=O)CC(N2CCc3ccccc32)C1=O (centres undefined) | 6 | 5 | 2 | 15
CCOc1ccc(-c2cc(C(=O)Nc3ccc4c(c3)OCCO4)c3ccccc3n2)cc1 | 8 | 1 | 11 | 13
Cc1ccc(CNS(=O)(=O)c2ccc(F)c(F)c2)n1C | 17 | 24* | -4 | -16
COc1ccc(N2CCN(C(=O)c3ccc4c(c3)NC(=O)C(CSCc3cccc(F)c3)N4)CC2)cc1 (centres undefined) | 14 | 1 | -1 | 4
COc1ccc(/C=C2\C(=O)N(c3nc(-c4ccc(Br)cc4)cs3)N=C2c2ccccc2)cc1 | 23 | / | / | /
CCCCC/C=C\C/C=C\C/C=C\C/C=C\CCCC(=O)O | / | 22* | -6 | 3
NC(=O)c1nsc(C(=O)N(Cc2ccco2)C(C(=O)NC2CCCC2)c2ccc(O)cc2)c1N (centres undefined) | 4 | / | / | /
CCOC(=O)/C=C/C(=O)NNC(=O)c1ccccc1Cl | -6 | 46* | 3 | 7
CC1=CC2=NC(=O)/C(=C\c3cc(C)n(-c4ccccc4)c3C)C(=N)N2O1 | -3 | 6 | 5 | -2
CC(C)C(NS(=O)(=O)c1ccc2c(c1)oc(=O)n2C)C(=O)N1CCN(Cc2ccccc2)CC1 (centres undefined) | -5 | 47* | -4 | 1
O=C(Nc1cccc2c1C(=O)NC2=O)c1ccc(N2C(=O)CCC2=O)cc1 | 5 | 42* | -4 | -7
NC(=O)c1oc2ccccc2c1NC(=O)c1ccc([N+](=O)[O-])o1 | 2 | 26* | -2 | 3
CC(=O)c1ccc(N2CCN(C(=O)/C=C/c3ccc4ccccc4n3)CC2)cc1 | 2 | 3 | -2 | -9
COc1ccc(CN2CCOCCOCCOCCOCCOCC2)cc1 | -8 | -5 | 4 | 5
SMILES | HCV NS3 hel inh | Fh CTSL1 inh | EBNA-1 inh | ZTA DNA inh
CCOP(=O)(OCC)C(NC(=O)c1cc([N+](=O)[O-])cc([N+](=O)[O-])c1)C(F)(F)F (centres undefined) | -5 | 40* | 9 | -8
CCn1c(COc2ccccc2C)nnc1SCC(=O)CC(=O)Nc1ccccc1 | 6 | 25* | -9 | -5
COCCn1c(SCC(=O)c2ccc3c(c2)OCCO3)nnc1C(C)C | 6 | 18* | 0 | -23
COc1ccc(N2CCN(c3cc(C)c4cccc(C)c4n3)CC2)cc1 | 3 | -15 | -9 | 7
CC(CCc1ccccc1)NC(=O)c1ccc(Cl)nc1 (centres undefined) | -1 | 17* | -1 | -1
Cc1nnc(SCC2=C(C(=O)O)N3C(=O)C(NC(=O)c4cccc(F)c4F)C3SC2)s1 (centres undefined) | 26 | 29* | 3 | 8
CC/C=C\C/C=C\C/C=C\CCCCCCCC(=O)O | / | 26* | -1 | -11
CSCCC(NS(=O)(=O)c1ccc2c(c1)oc(=O)n2C)C(=O)NC1CCN(Cc2ccccc2)CC1 (centres undefined) | 6 | 41* | -6 | -5
CN(CCc1ccccc1)C1CCCN(S(=O)(=O)CC(F)(F)F)C1 (centres undefined) | -4 | 19* | -2 | -8
N#Cc1c(NC2CCCCC2)nc(-c2ccco2)c2c1CCCC2 | 13 | 11 | -15 | -2

Screens as filed in PubChem BioAssay.
